Results on one compound are retold here after ChEMBL document CHEMBL1123418, “N-imidazolylchroman-4-ones, N-imidazolyl-1-tetralones, and their alcohols as hypolipemic agents raising high-density lipoproteins” (1986).

SMILES strings stand for the structures. Several values for one entry are separate records, joined by “and”; a condition that tells them apart may be missing. Equal entries are not always repeated.

In assay [1] the test system is Rattus norvegicus. The assay can be described thus: Percent increase in liver weight in rats when a 50 mg/Kg dose was administered. The assay is classed as functional.
Assay [2] has as its system Rattus norvegicus. The experiment in a line: Percent increase in liver weight in rats when administered perorally. The assay is classed as functional.
Assay [3] has as its system Rattus norvegicus. The assay can be described thus: Compound was tested for Hepatic peroxisomal proliferation effect in male rats treated for 7 days at dose 50 mg/kg carnitine acetyl transferase activity(per mg) of protein. It counts as functional. The method in brief:
(§1)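 Male OFA-ICO SD rats received oral doses of 50 mg/kg/day for 1 week. Liver was homogenized in 0.25 M sucrose-0.01 M phosphate-0.1% ethanol, pH 7, then diluted in incubation buffer with 0.1% Triton X-100 and centrifuged. Supernatants were assayed for catalase (K, sec⁻¹), carnitine acetyltransferase (nmol CoASH/min) and cyanide-insensitive palmitoyl-CoA oxidation (nmol NAD⁺ reduced/min). Mean ± SEM of three rats; Dunnett's test.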

Assay [4] has as its system Rattus norvegicus. The assay can be described thus: Compound was tested for Hepatic peroxisomal proliferation effect in male rats treated for 7 days at dose 50 mg/kg protein. It counts as functional.
The test system of assay [5] is Rattus norvegicus. The assay can be described thus: Compound was tested for Hepatic peroxisomal proliferation effect in male rats treated for 7 days at dose 50 mg/kg palmitoyl-CoA oxidation activity(per mg) of protein. It counts as functional. The method in brief: as §1
Assay [6] relates to Rattus norvegicus. The experiment in a line: Percent change in total cholesterol concentration in serum from hypercholesterolemic rats at dose 50 mg/kg (po). To be noted: 50 mg/kg. It counts as functional.
In assay [7] the test system is Rattus norvegicus. The assay can be described thus: Compound was tested for Hepatic peroxisomal proliferation effect in male rats treated for 7 days at dose 50 mg/kg concentration of hepatic proteins(mg/g) in liver. It counts as functional, organism-based. Also on record: dose 50 mg/kg.
In assay [8] the test system is Rattus norvegicus. The experiment in a line: Compound was tested for Enzyme induction effect in male rats treated for 5 days at dose 75 mg/kg aminopyrine N-demethylase activity(per g) of liver. Conditions: dose 50 mg/kg; in the assay text read “50 mg/kg” for “75 mg/kg”. It counts as functional. The method in brief:
(§2)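 Male OFA-ICO SD rats were dosed orally for 5 days, with test compounds at 50 mg/kg/day and sodium phenobarbital at 75 mg/kg/day. Liver was homogenized in 1.15% KCl-0.01 M phosphate, pH 7.5. Microsomes were spun from the 9000g supernatant at 105000g and assayed for protein, cytochrome P-450, aniline p-hydroxylation (µmol p-aminophenol/20 min) and aminopyrine N-demethylation (µmol HCHO/5 min). Liver/body weight was also recorded. Mean ± SEM of four rats; Dunnett's test.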

The subject of assay [9] is Rattus norvegicus. The experiment in a line: Compound was tested for Enzyme induction effect in male rats treated for 5 days at dose 75 mg/kg aniline p-hydroxylase activity(per g) of liver. The assay is classed as functional. Conditions: dose 50 mg/kg; in the assay text read “50 mg/kg” for “75 mg/kg”. The method, boiled down:
as §2

Assay [10] concerns Rattus norvegicus. The experiment in a line: Compound was tested for Enzyme induction effect in male rats treated for 5 days at dose 75 mg/kg concentration of cytochrome […]( mmol/mg) in protein. Conditions: dose 50 mg/kg; in the assay text read “50 mg/kg” for “75 mg/kg”. It counts as functional. The method, boiled down:
as §2

The nature of assay [11]: Compound was tested for Enzyme induction effect in male rats treated for 5 days at dose 75 mg/kg ratio of % liver weight to % body weight. Conditions: dose 50 mg/kg; in the assay text read “50 mg/kg” for “75 mg/kg”. The assay is classed as functional. The method in brief: as §2
A short description of assay [12]: Compound was tested for Hepatic peroxisomal proliferation effect in male rats treated for 7 days at dose 50 mg/kg ratio of % liver weight to % body weight. It counts as functional.
The nature of assay [13]: Percent change in high density lipoprotein cholesterol.
The subject of assay [14] is Rattus norvegicus. The assay can be described thus: Percent change in triglyceride concentration in serum from normocholesterolemic rats at dose 50 mg/kg (po).
The test system of assay [15] is Rattus norvegicus. The experiment in a line: Percent change in low density lipoproteins cholesterol concentration in serum from normocholesterolemic rats at dose 50 mg/kg (po).
The subject of assay [16] is Rattus norvegicus. The experiment in a line: Compound was tested for Enzyme induction effect in male rats treated for 5 days at dose 50 mg/kg concentration of microsomal proteins(mg/g) in liver.

With `Cc1cccc(Nc2cc(Cl)nc(SCC(=O)NCCO)n2)c1C` [PIRINIXIL], the Change in [1] is 42%; in assay [2], 54%; in assay [6], -43% and -23%; in assay [14], -48%; in assay [15] it was -19%. The Activity amounted to 69.8 in [3]; 58.8 in assay [4]; 16.2 in assay [5]; 0.69 in assay [8]; 0.64 in assay [9]; 0.82 in assay [10]. In addition, the Concentration in assay [7] stood at 237; in assay [16], 25. Moreover, the Ratio in assay [11] stood at 4.99%; in assay [12] it was 5.31%. Moreover, the “Percent change in HDL cholesterol” value in assay [13] is reported as -9.
